Test results taken from publication PMC6434473 (Cell Transplantation, 2018).
“Also recorded” adds a separate entry of the source.

How the values were obtained:
human CXCR4 = assay: SDF-1α-induced phosphorylation of Akt and Erk in CXCR4-transfected CHO cells; type: cell-based; conditions: SDF-1α 12.5 nM
Summary of the method: (§1)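 CHO cells were stably transfected with pcDNA3-hCXCR4 or pcDNA3-hCXCR7, selected in G418 (1.2 mg/mL) and single-cell cloned; the CXCR4 line was also FACS-sorted. After SDF-1α exposure, cells were lysed 30 min on ice (Tris/NaCl/EGTA/deoxycholate/Triton/SDS, pH 7.2, plus phosphatase/protease inhibitors). Blots: BCA-matched protein, 8% SDS-PAGE, nitrocellulose, primary antibodies overnight at 4°C, HRP secondary 1 h at room temperature, chemiluminescent detection.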

CXCR7 [1] = conditions: cited from earlier work
CXCR7 [2] = assay: SDF-1α-induced phosphorylation of Akt and Erk in CXCR7-transfected CHO cells; type: cell-based, human; conditions: Western blotting; for effect on SDF-1α-induced Akt phosphorylation: peptides with SDF-1α
Summary of the method: as §1

wild-type CHO cells = assay: SDF-1α-induced phosphorylation of Akt in wild-type CHO cells; type: cell-based, Chinese hamster; conditions: SDF-1α 12.5 nM, Western blotting
Summary of the method: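 Untransfected CHO cells were treated with SDF-1α (12.5 nM), then lysed 30 min on ice in pH 7.2 Tris/NaCl/EGTA/deoxycholate/Triton/SDS buffer with phosphatase/protease inhibitors. Lysates were cleared at 17,000 g, 15 min, 4°C. BCA-matched protein ran on 8% SDS-PAGE onto nitrocellulose, blocked with milk or BSA in TBST. Probing: primary overnight at 4°C, HRP secondary 1 h at room temperature, chemiluminescence.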

[3] = test system: CXCR4-dependent HIV-1 strains; conditions: cited from earlier work
CXCR4 = conditions: HEK293 cells that stably expressed CXCR4; cited from earlier work
C3H/HeJ mice = assay: Mobilization of hematopoietic progenitor cells to the blood; type: in vivo, mouse; conditions: subcutaneous, 1 h; for mobilization of BFU-E from the bone marrow to the blood / mobilization of CFU-GEMM from the bone marrow to the blood / mobilization of CFU-GM from the bone marrow to the blood: 7-day culture in MethoCult GF M3434; for mobilization of HPCs from the bone marrow to the peripheral blood: vs vehicle control (P < 0.01), monovalent peptide 37.5 and 150 mg/kg, bivalent peptide 57.5 and 230 mg/kg, mean of at least three independent experiments
Summary of the method: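 C3H/HeJ mice received vehicle or peptide subcutaneously. After 1 h, peripheral blood was drawn into heparin-treated tubes and red cells were lysed with ammonium chloride. Cells were grown in MethoCult GF M3434 for 7 days in humidified 5% CO2. CFU-GM, BFU-E and CFU-GEMM colonies were counted.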

HSCs = conditions: clinical studies; cited from earlier work
[4] = SDF-1α 12.5 nM, 5, 15, 30, 45, 60 minutes

Compound | mobilization of BFU-E from the bone marrow to the blood (C3H/HeJ mice) | mobilization of CFU-GEMM from the bone marrow to the blood (C3H/HeJ mice) | mobilization of CFU-GM from the bone marrow to the blood (C3H/HeJ mice) | mobilization of HPCs from the bone marrow to the peripheral blood (C3H/HeJ mice) | effect on SDF-1α-induced Akt phosphorylation (CXCR7 [2]) | anti-HIV entry activity [3] | other results
SDF-1α: specific ligand of CXCR4 | – | – | – | – | – | – | induction of phosphorylation of Akt (human CXCR4; Western blotting): induced the phosphorylation of Akt and Erk significantly; induction of phosphorylation of Erk (human CXCR4; Western blotting): induced the phosphorylation of Akt and Erk significantly; affinity for CXCR7 compared with CXCR4 (CXCR7 [1]): higher; induction of Akt phosphorylation (CXCR7 [2]; [4]): only Akt phosphorylation was observed consistently from 5 to 60 minutes; also recorded: only weak phosphorylation of Akt; induction of Erk phosphorylation (CXCR7 [2]; [4]): no phosphorylation changes were observed for Erk; induction of Akt phosphorylation (wild-type CHO cells): no changes in Akt phosphorylation
LGASWHRPDKCCLGYQKRPLPQVL LSSWYPTSQLCSKPGVIFLTKRGRQ VCADKSKDWVKKLMQQLPVTAR [vMIP-II] | – | – | – | – | – | – | inhibition of HIV-1 entry ([3]; vMIP-II binding to CXCR4 or CCR5): inhibitory effect on HIV-1 entry
LGASWHRPDKCCLGYQKRPLPK [HC4319] | strongly induced rapid mobilization | strongly induced rapid mobilization | strongly induced rapid mobilization | strong mobilization of HPCs | little inhibitory effects; also recorded: little or no effect | – | CXCR4 binding potency compared with the monomeric counterparts DV1 and DV3 (CXCR4): much more potent; inhibitory effect on phosphorylation of Akt compared with DV1 (human CXCR4; 30 μM, bivalent vs monovalent): more potent inhibitory effect; inhibitory effect on phosphorylation of Erk compared with DV1 (human CXCR4; 30 μM, bivalent vs monovalent): more potent inhibitory effect
LGASWHRPDK [DV3] | – | – | – | – | – | anti-HIV entry activity | –
LGASWHRPDKCCLGYQKRPLP [DV1] | strongly induced rapid mobilization | strongly induced rapid mobilization | strongly induced rapid mobilization | strong mobilization of HPCs | slight effect; also recorded: little or no effect | anti-HIV entry activity | effect on SDF-1α-induced Akt phosphorylation (CXCR7 [2]; listed as DV-1): little inhibitory effects
c1cc(CN2CCCNCCNCCCNCC2)ccc1CN1CCCNCCNCCCNCC1 [AMD3100] | – | – | – | – | – | – | mobilization of HSCs to the peripheral blood (HSCs): rapid mobilization of HSCs to the peripheral blood
